# Assay results taken from ChEMBL document CHEMBL1125520, “Improved brain delivery of AZT using a glycosyl phosphotriester prodrug” (1992).
# What was measured:
# [1] = species on record: Mus musculus; assay: In Vitro detection by Gray and Whittaker method for the total internal nucleoside; type: functional
# In short: (§1)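 Crude synaptosomes from three mouse brains were prepared by Gray–Whittaker homogenization in 10% sucrose buffered with 5 mM Tris-HCl, pH 7.4. The 7000g pellet was resuspended and incubated with each nucleoside at 3 mM for 15 min at 37 °C, stopped by cold 10-fold dilution and washed twice. Internal nucleoside was extracted in acetonitrile–water (3:1) and measured by HPLC.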
# [2] = system: Mus musculus; assay: In Vivo detection in Mice brains after oral administration of 20 mg/kg detected in the form of AZT phosphodiester 2 after 48 hr; type: functional
# [3] = system: Mus musculus; assay: In Vivo detection of total AZT in Mice brains after oral administration of 41.63 mg/kg after 4 hr; type: functional
# In short: (§2)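 Male Swiss mice (18–20 g) dosed orally with a 3 mM solution in […] vehicle; decapitated at 0.5–48 h. Brains were homogenized in acetonitrile-water (3:1), centrifuged at 6000g for 40 min at 4 °C, lyophilized, redissolved in water and filtered (0.45 µm). Reversed-phase C18 column-switching HPLC with diode-array detection; standard spiking; vehicle-fed controls. Three mice per point, triplicates.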
# [4] = species on record: Mus musculus; assay: (§3) Concentration of external nucleoside in mouse brain; type: functional
# In short: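 Male Swiss mice (6 weeks, 18–20 g) dosed by oral gavage in saline vehicle at 20 mg/kg AZT or molar equivalent (3 mM, 1.5 µmol/mouse). Brains taken 0.5–48 h post-dose, homogenized in acetonitrile–water 3:1, centrifuged, lyophilized and filtered. Analysed by column-switching C18 HPLC with diode-array detection against spiked standards and vehicle controls. Three mice per time point, triplicates; not recovery-corrected.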
# [5] = system: Mus musculus; assay: In Vivo detection in Mice plasma after oral administration of 41.63 mg/kg detected in the form of AZT phosphodiester 2 after 24 hr; type: functional, organism-based; design: dose 41.63 mg/kg
# [6] = system: Mus musculus; assay: In Vivo detection in Mice plasma after oral administration of 41.63 mg/kg detected in the form of AZT 5`-P after 8 hr; type: functional, organism-based; design: dose 41.63 mg/kg
# [7] = system: Mus musculus; assay: In Vivo detection in Mice plasma after oral administration of 41.63 mg/kg detected in the form of AZT after 2 hr; type: functional, organism-based; design: dose 41.63 mg/kg
# [8] = species on record: Mus musculus; assay: In Vitro detection by Gray and Whittaker method for % of internalization by comparing with external nucleoside of 2000 nM/g; type: functional; in short: as §1
# [9] = system: Mus musculus; assay: In Vivo detection in Mice plasma after oral administration of 41.63 mg/kg detected in the form of AZT phosphodiester 2 after 0.5 hr; type: functional, organism-based; design: dose 41.63 mg/kg
# [10] = system: Mus musculus; assay: In Vivo detection of total AZT in Mice plasma after oral administration of 41.63 mg/kg after 0.5 hr; type: functional, organism-based; design: dose 41.63 mg/kg
# In short: (§4)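 Male Swiss mice (18–20 g, six weeks old) given the test substance or vehicle ([…]) by gavage as a 3 mM solution (1.5 µmol/mouse). Aortic blood was collected into heparinized tubes at 0.5–48 h and centrifuged at 13000g for 10 min. Plasma was stored at -22 °C and analysed by HPLC. Three mice were used per time point, in triplicate. Values were not corrected for recovery.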
# [11] = system: Mus musculus; assay: In Vivo detection in Mice brains after oral administration of 41.63 mg/kg detected in the form of AZT phosphodiester 2 after 0.5 hr; type: functional
# [12] = system: Mus musculus; assay: In Vivo detection in Mice brains after oral administration of 41.63 mg/kg detected in the form of AZT 5`-P after 2 hr; type: functional
# [13] = system: Mus musculus; assay: In Vivo detection in Mice plasma after oral administration of 41.63 mg/kg detected in the form of AZT after 48 hr; type: functional, organism-based; design: dose 41.63 mg/kg
# [14] = system: Mus musculus; assay: In Vivo detection in Mice plasma after oral administration of 41.63 mg/kg detected in the form of AZT 5`-P after 4 hr; type: functional, organism-based; design: dose 41.63 mg/kg
# [15] = system: Mus musculus; assay: In Vivo detection in Mice brains after oral administration of 41.63 mg/kg detected in the form of AZT after 48 hr; type: functional
# [16] = system: Mus musculus; assay: In Vivo detection in Mice plasma after oral administration of 41.63 mg/kg detected in the form of AZT after 1 hr; type: functional, organism-based; design: dose 41.63 mg/kg
# [17] = system: Mus musculus; assay: In Vivo detection in Mice brains after oral administration of 41.63 mg/kg detected in the form of AZT phosphodiester 2 after 4 hr; type: functional
# [18] = system: Mus musculus; assay: In Vivo detection in Mice brains after oral administration of 58.33 mg/kg detected in the form of AZT after 48 hr; type: functional
# [19] = system: Mus musculus; assay: In Vivo detection of total AZT in Mice plasma after oral administration of 58.33 mg/kg after 0.5 hr; type: functional, organism-based; design: dose 58.33 mg/kg; in short: as §4
# [20] = system: Mus musculus; assay: In Vivo detection of total AZT in Mice brains after oral administration of 58.33 mg/kg after 0.5 hr; type: functional; in short: as §2
# [21] = system: Mus musculus; assay: In Vivo detection in Mice plasma after oral administration of 58.33 mg/kg detected in the form of AZT phosphodiester 3 after 0.5 hr; type: functional, organism-based; design: dose 58.33 mg/kg; in short: as §4
# [22] = system: Mus musculus; assay: In Vivo detection of total AZT in Mice brains after oral administration of 58.33 mg/kg after 1 hr; type: functional; in short: as §2
# [23] = system: Mus musculus; assay: In Vivo detection of total AZT in Mice plasma after oral administration of 58.33 mg/kg after 1 hr; type: functional, organism-based; design: dose 58.33 mg/kg; in short: as §4
# [24] = system: Mus musculus; assay: In Vivo detection in Mice brains after oral administration of 58.33 mg/kg detected in the form of AZT phosphodiester 2 after 4 hr; type: functional
# [25] = system: Mus musculus; assay: In Vivo detection in Mice plasma after oral administration of 58.33 mg/kg detected in the form of AZT phosphodiester 2 after 48 hr; type: functional, organism-based; design: dose 58.33 mg/kg; in short: as §4
# [26] = system: Mus musculus; assay: In Vivo detection in Mice brains after oral administration of 58.33 mg/kg detected in the form of AZT phosphodiester 2 after 1 hr; type: functional
# [27] = system: Mus musculus; assay: In Vivo detection in Mice brains after oral administration of 58.33 mg/kg detected in the form of AZT 5`-P after 2 hr; type: functional
# [28] = system: Mus musculus; assay: In Vivo detection in Mice brains after oral administration of 58.33 mg/kg detected in the form of AZT phosphodiester 3 after 2 hr; type: functional
# [29] = system: Mus musculus; assay: In Vivo detection in Mice plasma after oral administration of 58.33 mg/kg detected in the form of AZT phosphodiester 2 after 4 hr; type: functional, organism-based; design: dose 58.33 mg/kg; in short: as §4
# [30] = system: Mus musculus; assay: In Vivo detection of total AZT in Mice plasma after oral administration of 58.33 mg/kg after 24 hr; type: functional, organism-based; design: dose 58.33 mg/kg; in short: as §4
# [31] = system: Mus musculus; assay: In Vivo detection of total AZT in Mice plasma after oral administration of 58.33 mg/kg after 8 hr; type: functional, organism-based; design: dose 58.33 mg/kg; in short: as §4
# [32] = system: Mus musculus; assay: In Vivo detection in Mice plasma after oral administration of 58.33 mg/kg detected in the form of AZT phosphodiester 3 after 48 hr; type: functional, organism-based; design: dose 58.33 mg/kg; in short: as §4
# [33] = system: Mus musculus; assay: In Vivo detection in Mice brains after oral administration of 58.33 mg/kg detected in the form of AZT 5`-P after 1 hr; type: functional
# [34] = species on record: Mus musculus; assay: as §3; type: functional; in short: as §1; remark: listed apart in the source
# [35] = system: Mus musculus; assay: In Vivo detection in Mice plasma after oral administration of 58.33 mg/kg detected in the form of AZT after 0.5 hr; type: functional, organism-based; design: dose 58.33 mg/kg
# [36] = system: Mus musculus; assay: In Vivo detection in Mice plasma after oral administration of 58.33 mg/kg detected in the form of AZT 5`-P after 2 hr; type: functional, organism-based; design: dose 58.33 mg/kg
# [37] = system: Mus musculus; assay: In Vivo detection in Mice brains after oral administration of 58.33 mg/kg detected in the form of AZT phosphodiester 3 after 0.5 hr; type: functional
compound,measurement,setting,value
Cc1cn([C@H]2C[C@H](N=[N+]=[N-])[C@@H](COP(=O)(O)OCCO[C@H]3O[C@H](CO)[C@@H](O)[C@H](O)[C@@H]3O)O2)c(=O)[nH]c1=O,Brain content,[1],8.3 nM/g
same,Brain content,[2],2.5 nM ml-1
same,Brain content,[3],68.1 nM ml-1
same,External nucleoside,[4],8000 nM/g
same,Plasma content,[5],0 nM ml-1
same,Plasma content,[6],5.7 nM ml-1
same,Plasma content,[7],3.1 nM ml-1
same,Internalisation,[8],0.1%
same,Plasma content,[9],4.5 nM ml-1
same,Plasma content,[10],56.5 nM ml-1
same,Brain content,[11],5.8 nM ml-1
same,Brain content,[12],19.8 nM ml-1
same,Plasma content,[13],0 nM ml-1
same,Plasma content,[14],6.7 nM ml-1
same,Brain content,[15],0.8 nmol/g
same,Plasma content,[16],18.3 nM ml-1
same,Brain content,[17],7.9 nM ml-1
CCCCCCCCCCCCCCCCOP(=O)(OCCO[C@H]1O[C@H](CO)[C@@H](O)[C@H](O)[C@@H]1O)OCC1OC(n2cc(C)c(=O)[nH]c2=O)CC1N=[N+]=[N-] (some centres undefined),Brain content,[18],1.1 nmol/g
same,Brain content,[1],567.8 nM/g
same,Plasma content,[19],13.7 nM ml-1
same,Brain content,[20],38.5 nM ml-1
same,Plasma content,[21],0 nM ml-1
same,Brain content,[22],156.7 nM ml-1
same,Plasma content,[23],14 nM ml-1
same,Brain content,[24],7.1 nmol/g
same,Plasma content,[25],0 nM ml-1
same,Brain content,[26],8.5 nmol/g
same,Brain content,[27],133 nmol/g
same,Brain content,[28],0 nmol/g
same,Internalisation,[8],6.24%
same,Plasma content,[29],0 nM ml-1
same,Plasma content,[30],28.5 nM ml-1
same,Plasma content,[31],26.3 nM ml-1
same,Plasma content,[32],0 nM ml-1
same,Brain content,[33],147 nmol/g
same,External nucleoside,[34],9100 nM/g
same,Plasma content,[35],1.6 nM ml-1
same,Plasma content,[36],4 nM ml-1
same,Brain content,[37],0 nmol/g
